ChEMBL document CHEMBL4257575, “Discovery of Novel Flavonoid Dimers To Reverse Multidrug Resistance Protein 1 (MRP1, ABCC1) Mediated Drug Resistance in Cancers Using a High Throughput Platform with "Click Chemistry"” (J Med Chem, 2018)

Biological target: Multidrug resistance-associated protein 1 (Homo sapiens, UniProt P33527)
Experiment: Inhibition of MRP1 in human 2008/MRP1 cells assessed as potentiation of doxorubicin-induced cytotoxicity by measuring cell survival at 2 uM after 5 days by MTS assay relative to control
Format: cell-based
Conditions: 120 h
Method in brief: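 2008/MRP1 cells (retroviral human MRP1 transfectant; RPMI 1640, 10% FBS) at 4,000 per well, with 100 nM doxorubicin plus crude, unpurified click products in DMSO: 2 µM in the primary screen, 1 µM in the secondary. Incubated 5 days at 37 °C. MTS/PMS added for 2 h at 37 °C, absorbance read at 490 nm. % survival is relative to wells without DOX or product. Run in triplicate, at least three experiments.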

Multidrug resistance-associated protein 1, sequence (P33527 whole entry): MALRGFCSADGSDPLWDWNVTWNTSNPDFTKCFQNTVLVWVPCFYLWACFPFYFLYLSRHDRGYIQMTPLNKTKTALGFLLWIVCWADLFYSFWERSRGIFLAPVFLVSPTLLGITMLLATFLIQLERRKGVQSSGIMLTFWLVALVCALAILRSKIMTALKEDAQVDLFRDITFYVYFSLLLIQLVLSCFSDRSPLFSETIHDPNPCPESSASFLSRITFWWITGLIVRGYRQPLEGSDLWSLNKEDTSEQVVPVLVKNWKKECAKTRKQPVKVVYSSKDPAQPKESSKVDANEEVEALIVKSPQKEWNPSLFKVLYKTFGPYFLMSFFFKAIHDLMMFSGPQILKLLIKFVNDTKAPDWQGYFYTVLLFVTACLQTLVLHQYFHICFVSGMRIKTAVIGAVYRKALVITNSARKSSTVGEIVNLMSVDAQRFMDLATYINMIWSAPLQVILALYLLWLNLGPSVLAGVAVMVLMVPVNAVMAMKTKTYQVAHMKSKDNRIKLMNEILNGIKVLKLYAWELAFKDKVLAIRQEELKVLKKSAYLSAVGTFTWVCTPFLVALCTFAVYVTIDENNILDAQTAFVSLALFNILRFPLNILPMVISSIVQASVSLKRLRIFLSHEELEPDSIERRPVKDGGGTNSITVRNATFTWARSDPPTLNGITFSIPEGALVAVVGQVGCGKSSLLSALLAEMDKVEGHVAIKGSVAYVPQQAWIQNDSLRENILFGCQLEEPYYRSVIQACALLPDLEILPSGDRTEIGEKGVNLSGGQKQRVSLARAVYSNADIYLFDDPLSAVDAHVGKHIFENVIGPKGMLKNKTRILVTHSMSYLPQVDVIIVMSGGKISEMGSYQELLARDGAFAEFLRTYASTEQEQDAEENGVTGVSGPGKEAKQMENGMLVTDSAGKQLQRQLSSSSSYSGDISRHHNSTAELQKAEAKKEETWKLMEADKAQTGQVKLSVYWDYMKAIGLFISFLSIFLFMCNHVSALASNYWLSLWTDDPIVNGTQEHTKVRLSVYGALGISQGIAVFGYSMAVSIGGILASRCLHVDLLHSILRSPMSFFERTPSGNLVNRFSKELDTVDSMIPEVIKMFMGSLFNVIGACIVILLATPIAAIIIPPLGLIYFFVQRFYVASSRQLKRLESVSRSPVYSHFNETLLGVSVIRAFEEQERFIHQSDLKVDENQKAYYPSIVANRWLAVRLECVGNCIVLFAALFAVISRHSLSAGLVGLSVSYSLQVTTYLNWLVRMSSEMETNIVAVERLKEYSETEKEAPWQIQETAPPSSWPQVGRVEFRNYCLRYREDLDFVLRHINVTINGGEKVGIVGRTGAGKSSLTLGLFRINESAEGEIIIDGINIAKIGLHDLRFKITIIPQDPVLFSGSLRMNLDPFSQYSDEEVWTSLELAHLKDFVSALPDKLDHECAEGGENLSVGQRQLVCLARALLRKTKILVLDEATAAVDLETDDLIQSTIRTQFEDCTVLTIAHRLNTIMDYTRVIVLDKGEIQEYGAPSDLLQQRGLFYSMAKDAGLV

Compared with `O=c1c(OCc2ccccc2)c(-c2cccc(OCCOCCn3cc(CN4CCN(Cc5cn(CCOCCOc6cccc(-c7oc8ccccc8c(=O)c7OCc7ccccc7)c6)nn5)CC4)nn3)c2)oc2ccccc12`, `O=c1c(OCc2ccccc2)c(-c2cccc(OCCOCCn3cc(CN(Cc4ccccc4)Cc4cn(CCOCCOc5cccc(-c6oc7ccccc7c(=O)c6OCc6ccccc6)c5)nn4)nn3)c2)oc2ccccc12` is higher in Survival: 84% for the first, 87% for the second.

Compared with `O=Cc1ccc(OCCCCc2cn(CCOCCOCCOc3ccc(-c4oc5ccccc5c(=O)c4OCc4ccccc4)cc3)nn2)cc1`, `O=Cc1ccc(OCCCCc2cn(CCOCCOc3cccc(-c4oc5ccccc5c(=O)c4OCc4ccccc4)c3)nn2)cc1` is higher in Survival: 75% for the first, 82% for the second.

Going from `COc1cccc(COc2c(-c3ccc(OCCCCc4cn(CCOCCOc5cccc(-c6oc7ccccc7c(=O)c6OCc6ccccc6)c5)nn4)cc3)oc3ccccc3c2=O)c1` to `COc1cccc(COc2c(-c3ccc(OCCCCc4cn(CCOCCOc5ccc6c(=O)cc(-c7ccccc7)oc6c5)nn4)cc3)oc3ccccc3c2=O)c1`, the Survival falls from 75% to 56%.

Going from `O=c1cc(-c2ccc(OCCOCCOCCn3cc(CCCCOc4ccc5c(=O)cc(-c6ccccc6)oc5c4)nn3)cc2)oc2ccccc12` to `O=c1cc(-c2ccc(OCCOCCOCCn3cc(CCCOc4ccc5c(=O)cc(-c6ccccc6)oc5c4)nn3)cc2)oc2ccccc12`, the Survival falls from 57% to 54%.

Compared with `O=Cc1ccc(OCCCCc2cn(CCOCCOCCOc3ccc4c(=O)cc(-c5ccccc5)oc4c3)nn2)cc1`, `O=Cc1ccc(OCCCCc2cn(CCOCCOCCOc3ccc(-c4cc(=O)c5ccccc5o4)cc3)nn2)cc1` is lower in Survival: 81% for the first, 70% for the second.

First: COCOc1cc(OCc2ccccc2)c2c(=O)cc(-c3ccc(OCCCc4cn(CCOCCOc5ccc6c(=O)cc(-c7ccccc7)oc6c5)nn4)cc3)oc2c1
Second: COCOc1cc(OCc2ccccc2)c2c(=O)cc(-c3ccc(OCCCc4cn(CCOCCOc5ccc(-c6cc(=O)c7cc(F)ccc7o6)cc5)nn4)cc3)oc2c1
The Survival of the first is lower: 54% for the first, 63% for the second.

Compared with `O=c1cc(-c2ccccc2)oc2cc(OCCOCCn3cc(CN4CCN(Cc5cn(CCOCCOc6ccc7oc(-c8ccccc8)cc(=O)c7c6)nn5)CC4)nn3)ccc12`, `O=c1cc(-c2ccccc2)oc2cc(OCCOCCn3cc(CN(Cc4ccccc4)Cc4cn(CCOCCOc5ccc6oc(-c7ccccc7)cc(=O)c6c5)nn4)nn3)ccc12` is lower in Survival: 99% for the first, 76% for the second.

Compared with `O=C(/C=C/c1ccc(OCCCCc2cn(CCOCCOc3ccc4c(=O)cc(-c5ccccc5)oc4c3)nn2)cc1)c1ccccc1O`, `O=C(/C=C/c1ccc(OCCCCc2cn(CCOCCOc3ccc4c(=O)cc(-c5ccccc5)oc4c3)nn2)cc1)c1ccc(F)cc1O` is higher in Survival: 58% for the first, 64% for the second.

First: O=c1[nH]c(-c2ccc(OCCCc3cn(CCOc4cccc5c(=O)cc(-c6ccccc6)oc45)nn3)cc2)nc2ccccc12
Second: O=c1cc(-c2ccc(OCCCc3cn(CCOc4cccc5c(=O)cc(-c6ccccc6)oc45)nn3)cc2)oc2ccc(F)cc12
The Survival of the first is lower: 67% for the first, 89% for the second.

First: O=C(/C=C/c1ccc(OCCCCc2cn(CCOc3cccc4c(=O)cc(-c5ccccc5)oc34)nn2)cc1)c1ccc(F)cc1O
Second: Cc1ccc(C(=O)/C=C/c2ccc(OCCCCc3cn(CCOCCOc4ccc(-c5cc(=O)c6ccccc6o5)cc4)nn3)cc2)c(O)c1
The Survival of the first is higher: 73% for the first, 57% for the second.

Compared with `C#CCCCOc1ccc(-c2cc(=O)c3cc(F)ccc3o2)cc1`, `C#CCCCOc1ccc(-c2cc(=O)c3ccc(F)cc3o2)cc1` is lower in Survival: 81% for the first, 79% for the second.

First: O=c1cc(-c2ccccc2)oc2cc(OCCCCc3cn(CCOCCOc4cccc(-c5oc6ccccc6c(=O)c5OCc5ccccc5)c4)nn3)ccc12
Second: O=c1cc(-c2ccccc2)oc2cc(OCCCCc3cn(CCOCCOCCOc4ccc(-c5oc6ccccc6c(=O)c5OCc5ccccc5)cc4)nn3)ccc12
The Survival of the first is lower: 62% for the first, 63% for the second.

Going from `COc1cccc(COc2c(-c3ccc(OCCOCCn4cc(CNc5ccccc5)nn4)cc3)oc3ccccc3c2=O)c1` to `COc1cccc(COc2c(-c3ccc(OCCOCCn4cc(CCCCOc5ccc(C=O)cc5)nn4)cc3)oc3ccccc3c2=O)c1`, the Survival falls from 89% to 76%.

Compared with `O=C(/C=C/c1ccc(OCCCCc2cn(CCOCCOc3ccc(-c4oc5ccccc5c(=O)c4OCc4ccccc4)cc3)nn2)cc1)c1ccc(F)cc1O`, `Cc1ccc(C(=O)/C=C/c2ccc(OCCCCc3cn(CCOCCOc4ccc(-c5oc6ccccc6c(=O)c5OCc5ccccc5)cc4)nn3)cc2)c(O)c1` is lower in Survival: 69% for the first, 66% for the second.

First: C#CCCCOc1ccc(-c2cc(=O)c3c(OCc4ccccc4)cc(OCOC)cc3o2)cc1
Second: C#CCOCCOc1ccc2c(=O)cc(-c3ccccc3)oc2c1
The Survival of the first is lower: 67% for the first, 98% for the second.

Compared with `O=c1c(OCc2ccccc2)c(-c2ccc(OCCOCCn3cc(-c4cccc(-c5cn(CCOCCOc6ccc(-c7oc8ccccc8c(=O)c7OCc7ccccc7)cc6)nn5)c4)nn3)cc2)oc2ccccc12`, `O=c1c(OCc2ccccc2)c(-c2cccc(OCCOCCn3cc(-c4cccc(-c5cn(CCOCCOc6cccc(-c7oc8ccccc8c(=O)c7OCc7ccccc7)c6)nn5)c4)nn3)c2)oc2ccccc12` is higher in Survival: 87% for the first, 89% for the second.

First: O=c1cc(-c2ccc(OCCOCCn3cc(CN(Cc4ccccc4)Cc4cn(CCOCCOc5ccc(-c6cc(=O)c7cc(F)ccc7o6)cc5)nn4)nn3)cc2)oc2ccc(F)cc12
Second: CN(CCN(C)Cc1cn(CCOCCOCCOc2ccc(-c3cc(=O)c4cc(F)ccc4o3)cc2)nn1)Cc1cn(CCOCCOCCOc2ccc(-c3cc(=O)c4cc(F)ccc4o3)cc2)nn1
The Survival of the first is lower: 70% for the first, 79% for the second.

Compared with `[N-]=[N+]=NCCOCCOc1ccc(-c2cc(=O)c3ccccc3o2)cc1`, `[N-]=[N+]=NCCOCCOc1ccc2c(=O)cc(-c3ccccc3)oc2c1` is higher in Survival: 78% for the first, 91% for the second.

Compared with `O=C(/C=C/c1ccc(OCCCCc2cn(CCOCCOCCOc3ccc(-c4oc5ccccc5c(=O)c4OCc4ccccc4)cc3)nn2)cc1)c1ccccc1O`, `CCc1ccc(O)c(C(=O)/C=C/c2ccc(OCCCCc3cn(CCOCCOCCOc4ccc(-c5oc6ccccc6c(=O)c5OCc5ccccc5)cc4)nn3)cc2)c1` is higher in Survival: 61% for the first, 77% for the second.

First: O=c1cc(-c2ccc(OCCOCCn3cc(CNc4ccccc4)nn3)cc2)oc2ccc(F)cc12
Second: O=c1cc(-c2ccccc2)oc2cc(OCCOCCOCCn3cc(CNc4ccccc4)nn3)ccc12
The Survival of the first is lower: 81% for the first, 90% for the second.

First: Cc1ccc2oc(-c3ccc(OCCOCCOCCn4cc(CCCOc5ccc(-c6cc(=O)c7cc(F)ccc7o6)cc5)nn4)cc3)cc(=O)c2c1
Second: O=c1cc(-c2ccc(OCCCc3cn(CCOCCOc4ccc(-c5cc(=O)c6cc(F)ccc6o5)cc4)nn3)cc2)oc2cc(F)ccc12
The Survival of the first is higher: 82% for the first, 55% for the second.

Going from `O=c1[nH]c(-c2ccc(OCCCc3cn(CCOCCOCCOc4ccc(-c5cc(=O)c6cc(F)ccc6o5)cc4)nn3)cc2)nc2ccccc12` to `O=Cc1ccc(OCCCCc2cn(CCOCCOCCOc3ccc(-c4cc(=O)c5cc(F)ccc5o4)cc3)nn2)cc1`, the Survival rises from 51% to 74%.

First: C#CCCCCOc1ccc(/C=C/C(=O)c2ccc(C)cc2O)cc1
Second: Cc1ccc(O)c(C(=O)/C=C/c2ccc(OCCCCc3cn(CCOCCOc4ccc(-c5cc(=O)c6ccccc6o5)cc4)nn3)cc2)c1
The Survival of the first is higher: 100% for the first, 60% for the second.

`O=c1c(OCc2ccccc2)c(-c2ccc(OCCOCCn3cc(CN(Cc4cn(CCOCCOc5ccc(-c6oc7ccccc7c(=O)c6OCc6ccccc6)cc5)nn4)Cc4cn(CCOCCOc5ccc(-c6oc7ccccc7c(=O)c6OCc6ccccc6)cc5)nn4)nn3)cc2)oc2ccccc12` and `O=c1cc(-c2ccc(OCCOCCOCCn3cc(CN(Cc4cn(CCOCCOCCOc5ccc(-c6cc(=O)c7cc(F)ccc7o6)cc5)nn4)Cc4cn(CCOCCOCCOc5ccc(-c6cc(=O)c7cc(F)ccc7o6)cc5)nn4)nn3)cc2)oc2ccc(F)cc12` are the same in Survival: 77% for the first, 77% for the second.

First: O=c1cc(-c2ccccc2)oc2cc(OCCCCc3cn(CCOCCOc4ccc5c(=O)cc(-c6ccccc6)oc5c4)nn3)ccc12
Second: O=c1cc(-c2ccccc2)oc2cc(OCCCCc3cn(CCOCCOc4ccc(-c5cc(=O)c6cc(F)ccc6o5)cc4)nn3)ccc12
The Survival of the first is higher: 53% for the first, 52% for the second.

First: O=c1[nH]c(-c2ccc(OCCCc3cn(CCOCCOc4cccc(-c5oc6ccccc6c(=O)c5OCc5ccccc5)c4)nn3)cc2)nc2ccccc12
Second: O=c1cc(-c2ccc(OCCCc3cn(CCOCCOc4ccc(-c5oc6ccccc6c(=O)c5OCc5ccccc5)cc4)nn3)cc2)oc2ccccc12
The Survival of the first is higher: 67% for the first, 50% for the second.

Going from `O=c1cc(-c2ccc(OCCOCCOCCn3cc(COCCOc4ccc5c(=O)cc(-c6ccccc6)oc5c4)nn3)cc2)oc2ccccc12` to `COc1cccc(COc2c(-c3ccc(OCCOCCn4cc(CCCCOc5ccc6c(=O)cc(-c7ccccc7)oc6c5)nn4)cc3)oc3ccccc3c2=O)c1`, the Survival rises from 59% to 86%.

Going from `Cc1ccc2oc(-c3ccc(OCCOCCOCCn4cc(CCCCOc5ccc(/C=C/C(=O)c6ccccc6O)cc5)nn4)cc3)cc(=O)c2c1` to `CCc1ccc(O)c(C(=O)/C=C/c2ccc(OCCCCc3cn(CCOCCOc4ccc5c(=O)cc(-c6ccccc6)oc5c4)nn3)cc2)c1`, the Survival rises from 61% to 68%.

Compared with `O=c1cc(-c2ccc(OCCOCCOCCn3cc(-c4cccc(-c5cn(CCOCCOCCOc6ccc(-c7cc(=O)c8ccccc8o7)cc6)nn5)c4)nn3)cc2)oc2ccccc12`, `Cc1ccc2oc(-c3ccc(OCCOCCOCCn4cc(CN5CCN(Cc6cn(CCOCCOCCOc7ccc(-c8cc(=O)c9cc(C)ccc9o8)cc7)nn6)CC5)nn4)cc3)cc(=O)c2c1` is higher in Survival: 85% for the first, 103% for the second.

Compared with `C#CCCN1C(=O)c2ccccc2C1=O`, `O=c1cc(-c2ccc(OCCCc3cn(CCOc4cccc5c(=O)cc(-c6ccccc6)oc45)nn3)cc2)oc2cc(F)ccc12` is lower in Survival: 83% for the first, 77% for the second.

First: O=c1cc(-c2ccccc2)oc2cc(OCCCc3cn(CCOc4cccc5c(=O)cc(-c6ccccc6)oc45)nn3)ccc12
Second: COc1cccc(COc2c(-c3ccc(OCCCCc4cn(CCOc5cccc6c(=O)cc(-c7ccccc7)oc56)nn4)cc3)oc3ccccc3c2=O)c1
The Survival of the first is higher: 56% for the first, 51% for the second.

Molecule `[N-]=[N+]=NCCOCCOCCOc1ccc(-c2cc(=O)c3cc(F)ccc3o2)cc1` has a Survival of 85%.
